The record followed here is ChEMBL document CHEMBL1131238, “Investigation of the N-substituent conformation governing potency and mu receptor subtype-selectivity in (+)-(3R, 4R)-dimethyl-4-(3-hydroxyphenyl)piperidine opioid antagonists” (J Med Chem, 1998).

The structures appear in SMILES notation. Where only a bound is given, the exact number is not on record here.

For experiment [1], the target named is T1, Kappa-type opioid receptor (Cavia porcellus, UniProt P41144). Briefly: Inhibition of [3H]U-69593 binding to Opioid receptor kappa 1 of guinea pig membranes.
T1 sequence (P41144 whole entry): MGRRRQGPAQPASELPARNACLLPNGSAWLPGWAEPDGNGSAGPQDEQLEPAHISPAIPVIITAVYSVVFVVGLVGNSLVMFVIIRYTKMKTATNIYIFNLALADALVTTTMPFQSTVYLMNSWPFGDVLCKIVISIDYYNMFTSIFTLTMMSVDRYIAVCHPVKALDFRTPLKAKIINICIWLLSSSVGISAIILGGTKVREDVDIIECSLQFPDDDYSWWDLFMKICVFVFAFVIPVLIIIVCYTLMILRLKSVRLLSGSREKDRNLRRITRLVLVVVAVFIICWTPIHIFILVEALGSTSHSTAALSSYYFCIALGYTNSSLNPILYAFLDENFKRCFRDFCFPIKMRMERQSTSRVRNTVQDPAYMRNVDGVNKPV
Experiment [2] has as its target Mu-type opioid receptor (Rattus norvegicus, UniProt P33535). Briefly: Inhibition of [3H]DAMGO binding to Opioid receptor mu 1 of rat brain membranes. Type of experiment: cell membranes, Membrane.
Experiment [3] deals with Delta-type opioid receptor (Rattus norvegicus, UniProt P33533). Briefly: Inhibition of [3H]-DADLE binding to Opioid receptor delta 1 of rat brain membranes. It is filed as cell membranes, Membrane.
Delta-type opioid receptor, sequence (P33533 whole entry): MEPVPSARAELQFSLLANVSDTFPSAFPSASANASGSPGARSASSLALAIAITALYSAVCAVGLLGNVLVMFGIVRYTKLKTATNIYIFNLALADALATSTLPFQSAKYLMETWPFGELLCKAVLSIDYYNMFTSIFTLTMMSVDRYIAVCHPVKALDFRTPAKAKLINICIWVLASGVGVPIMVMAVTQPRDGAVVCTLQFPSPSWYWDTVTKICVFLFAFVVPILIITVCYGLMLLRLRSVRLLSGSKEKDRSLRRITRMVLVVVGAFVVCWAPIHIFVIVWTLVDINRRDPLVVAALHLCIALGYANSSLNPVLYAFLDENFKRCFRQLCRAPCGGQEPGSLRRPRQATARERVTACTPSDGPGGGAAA
Experiment [4] has as its target Mu-type opioid receptor (Cavia porcellus, UniProt P97266). Briefly: The compound was tested for antagonist activity by selective inhibition of [35S]GTP-gamma-S, binding to Opioid receptor mu 1 in Guinea pig caudate stimulated by DAMGO[mu]. Type of experiment: functional. An outline of the steps:
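Guinea pig caudate putamen membranes (10 μg/tube) in 50 mM Tris-HCl pH 7.7, 0.1% BSA. Final: 100 mM NaCl, 5 mM MgCl2, 1 mM EDTA, 1 mM DTT, 100 μM GDP, 0.05–0.1 nM [35S]GTP-γ-S, agonist 500 nM or 10 μM, ≥10 antagonist concentrations; 4 h, filtration.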

Experiment [5] has as its target T1, Kappa-type opioid receptor. Briefly: The compound was tested for antagonist activity by selective inhibition of [35S]GTP-gamma-S, binding in Guinea pig caudate stimulated by U69,593 to Opioid receptor kappa 1. It is filed as functional.

Mu-type opioid receptor (Rattus norvegicus, UniProt P33535), sequence (P33535 whole entry): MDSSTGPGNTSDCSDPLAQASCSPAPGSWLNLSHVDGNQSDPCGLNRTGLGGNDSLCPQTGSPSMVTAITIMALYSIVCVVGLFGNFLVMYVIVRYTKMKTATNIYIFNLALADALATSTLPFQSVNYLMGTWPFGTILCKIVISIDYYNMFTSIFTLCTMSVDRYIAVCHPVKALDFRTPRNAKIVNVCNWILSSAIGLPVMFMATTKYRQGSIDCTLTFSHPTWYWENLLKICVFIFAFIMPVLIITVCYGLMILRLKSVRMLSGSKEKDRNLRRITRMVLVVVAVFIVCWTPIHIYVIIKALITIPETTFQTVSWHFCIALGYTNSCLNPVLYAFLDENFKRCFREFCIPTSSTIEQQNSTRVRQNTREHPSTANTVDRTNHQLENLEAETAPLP
Mu-type opioid receptor (Cavia porcellus, UniProt P97266), sequence (P97266 whole entry): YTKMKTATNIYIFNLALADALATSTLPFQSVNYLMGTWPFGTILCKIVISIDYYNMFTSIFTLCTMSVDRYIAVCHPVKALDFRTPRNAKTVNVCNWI

`C[C@H]1CN(C[C@@H]2C[C@H]2c2ccccc2)CC[C@@]1(C)c1cccc(O)c1`: the Ki in experiment [1] came to 81.8 nM; on Mu-type opioid receptor [2], 1.75 nM; in experiment [3], 709 nM.
Turning to `C[C@H]1CN(C2CCCC2)CC[C@@]1(C)c1cccc(O)c1`, the Ki was 199 nM in experiment [1], 444 nM at Mu-type opioid receptor [2] and > 7300 nM in experiment [3].
Turning to `C[C@H]1CN(CC[C@H](O)C2CCCCC2)CC[C@@]1(C)c1cccc(O)c1`, the Ki in experiment [1] was determined as 28 nM; on Mu-type opioid receptor [4], 0.021 nM; on Mu-type opioid receptor [2], 0.32 nM; in experiment [3], 198 nM; in experiment [5], 0.33 nM.
For `C[C@H]1CN(Cc2cc3ccccc3s2)CC[C@@]1(C)c1cccc(O)c1`, the values for the Ki (in experiment [1]; on Mu-type opioid receptor [2]; in experiment [3]) were > 690 nM, 21.2 nM and 1580 nM, respectively.
The like results for `C[C@H]1CN(C2CCCC(O)(c3ccccc3)C2)CC[C@@]1(C)c1cccc(O)c1` (stereo partly drawn) were, in that order, 674 nM, 203 nM and > 7300 nM.
Turning to `C[C@H]1CN(C/C=C/c2ccccc2Cl)CC[C@@]1(C)c1cccc(O)c1`, the Ki was 35.8 nM in experiment [1]; 0.026 nM at Mu-type opioid receptor [4]; 1.12 nM on Mu-type opioid receptor [2]; 168 nM in experiment [3]; 0.567 nM in experiment [5].
For `C[C@H]1CN(C/C=C/c2ccccc2)CC[C@@]1(C)c1cccc(O)c1`, in that order: 122 nM, 0.039 nM, 0.74 nM, 322 nM and 1.04 nM.
Take `Cc1ccccc1/C=C/CN1CC[C@@](C)(c2cccc(O)c2)[C@@H](C)C1`: the inhibition constant Ki came to 38.9 nM in experiment [1]; 0.013 nM at Mu-type opioid receptor [4]; 0.86 nM on Mu-type opioid receptor [2]; 142 nM in experiment [3]; 0.17 nM in experiment [5].
Take `C[C@H]1CN(C2CCCC(O)C2)CC[C@@]1(C)c1cccc(O)c1` (stereo partly drawn): the Ki in experiment [1] was 1150 nM; in experiment [3], > 7300 nM.
Consider `C[C@H]1CN(Cc2cc3ccccc3o2)CC[C@@]1(C)c1cccc(O)c1`, for which the results for the Ki (in experiment [1]; at Mu-type opioid receptor [2]; in experiment [3]) were > 690 nM, 22.2 nM and 1450 nM, respectively.
The like results for `C[C@H]1CN(C2CCCCC2)CC[C@@]1(C)c1cccc(O)c1` were, in that order, 315 nM, 1280 nM and > 7300 nM.
With `C[C@H]1CN(C/C=C\c2ccccc2)CC[C@@]1(C)c1cccc(O)c1`, the Ki in experiment [1] was 298 nM; at Mu-type opioid receptor [2] it was 11.4 nM; in experiment [3], 931 nM.
